According to ChEMBL document CHEMBL1833793 (Bioorg Med Chem Lett, 2011):

Legend:
[1] = biological target: T1, Neuropeptide Y receptor type 5 (Homo sapiens, UniProt Q15761); experiment: Antagonist activity at human NPY5 receptor assessed as calcium mobilization by FLIPR assay; type: functional
T1 sequence (Q15761 whole entry): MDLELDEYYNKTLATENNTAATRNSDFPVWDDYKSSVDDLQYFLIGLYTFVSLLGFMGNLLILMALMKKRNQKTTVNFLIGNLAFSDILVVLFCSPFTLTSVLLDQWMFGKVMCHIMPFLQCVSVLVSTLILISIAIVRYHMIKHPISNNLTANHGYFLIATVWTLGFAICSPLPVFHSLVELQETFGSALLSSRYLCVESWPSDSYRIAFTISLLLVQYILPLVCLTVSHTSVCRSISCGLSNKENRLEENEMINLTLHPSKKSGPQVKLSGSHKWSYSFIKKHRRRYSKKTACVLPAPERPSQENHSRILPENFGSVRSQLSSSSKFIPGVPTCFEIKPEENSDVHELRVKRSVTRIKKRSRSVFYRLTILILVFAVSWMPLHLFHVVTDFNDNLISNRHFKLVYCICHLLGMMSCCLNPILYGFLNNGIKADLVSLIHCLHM

[2] = Plasma concentration in rat at 10 mg/kg, po after 4 hrs; type: ADME, organism-based; parameters: dose 10 mg/kg, route oral
In short: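 Single oral dose of 10 mg/kg in rats, two animals. Plasma was sampled at 4 h and the two values averaged. LOQ 2 ng/mL.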

[3] = biological target: T1, Neuropeptide Y receptor type 5; experiment: Binding affinity to human NPY5 receptor
[4] = biological target: T2, Neuropeptide Y receptor type 1 (Homo sapiens, UniProt P25929); experiment: Antagonist activity at human NPY1 receptor assessed as calcium mobilization by FLIPR assay; type: functional
T2 sequence (P25929 whole entry): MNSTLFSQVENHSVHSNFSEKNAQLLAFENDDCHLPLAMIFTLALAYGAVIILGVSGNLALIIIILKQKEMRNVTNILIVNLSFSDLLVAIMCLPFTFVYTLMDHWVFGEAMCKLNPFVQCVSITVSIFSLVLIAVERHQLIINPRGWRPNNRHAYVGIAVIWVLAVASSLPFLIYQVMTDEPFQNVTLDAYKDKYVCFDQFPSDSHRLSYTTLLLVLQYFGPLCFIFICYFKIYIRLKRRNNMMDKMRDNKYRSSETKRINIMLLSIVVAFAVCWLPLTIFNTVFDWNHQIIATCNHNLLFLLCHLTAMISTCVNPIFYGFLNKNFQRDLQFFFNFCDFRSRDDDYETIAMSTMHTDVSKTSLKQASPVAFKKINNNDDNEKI

[5] = biological target: T3, Neuropeptide Y receptor type 2 (Homo sapiens, UniProt P49146); experiment: Antagonist activity at human NPY2 receptor assessed as calcium mobilization by FLIPR assay; type: functional
T3 sequence (P49146 whole entry): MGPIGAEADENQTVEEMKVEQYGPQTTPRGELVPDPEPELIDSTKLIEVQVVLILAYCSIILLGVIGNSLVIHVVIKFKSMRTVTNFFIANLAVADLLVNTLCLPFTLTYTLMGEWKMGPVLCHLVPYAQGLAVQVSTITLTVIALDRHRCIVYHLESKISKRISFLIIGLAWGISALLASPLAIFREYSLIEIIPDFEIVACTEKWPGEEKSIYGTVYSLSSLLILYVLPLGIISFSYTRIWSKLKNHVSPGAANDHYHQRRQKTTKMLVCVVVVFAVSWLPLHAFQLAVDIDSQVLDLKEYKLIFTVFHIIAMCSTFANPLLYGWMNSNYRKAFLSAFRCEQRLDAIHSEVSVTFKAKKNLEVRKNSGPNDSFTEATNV

[6] = biological target: Neuropeptide Y receptor type 4 (Homo sapiens, UniProt P50391); experiment: Antagonist activity at human NPY4 receptor assessed as calcium mobilization by FLIPR assay; type: functional
Neuropeptide Y receptor type 4, sequence (P50391 whole entry): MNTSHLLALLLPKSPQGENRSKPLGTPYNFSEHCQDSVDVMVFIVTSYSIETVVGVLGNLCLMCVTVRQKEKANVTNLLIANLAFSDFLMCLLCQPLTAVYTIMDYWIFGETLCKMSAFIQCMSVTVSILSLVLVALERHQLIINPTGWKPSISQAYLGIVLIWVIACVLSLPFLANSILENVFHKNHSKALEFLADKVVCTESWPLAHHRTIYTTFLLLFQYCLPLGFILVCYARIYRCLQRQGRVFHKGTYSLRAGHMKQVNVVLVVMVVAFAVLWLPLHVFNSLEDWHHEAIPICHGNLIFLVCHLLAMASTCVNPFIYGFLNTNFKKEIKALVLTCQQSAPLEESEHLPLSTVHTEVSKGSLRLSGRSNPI

Liver microsomes [7] = experiment: Intrinsic clearance in human liver microsome; type: ADME
Liver microsomes [8] = experiment: Intrinsic clearance in rat liver microsome; type: ADME
[9] = Drug uptake in rat brain at 10 mg/kg, po after 4 hrs; type: ADME, organism-based; parameters: dose 10 mg/kg, route oral; conditions: read-out: Drug uptake
In short: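 Rat single oral dose of 10 mg/kg, two animals; plasma and brain homogenate levels measured at 4 h and averaged; quantification limit 2 ng/mL plasma, 2 ng/g brain.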

[10] = biological target: T2, Neuropeptide Y receptor type 1; experiment: Binding affinity to NPY1 receptor
[11] = biological target: T1, Neuropeptide Y receptor type 5; experiment: Binding affinity to NPY5 receptor
Rattus norvegicus = experiment: Antistress activity against chronic mild stress Sprague-Dawley rat model assessed as increase sucrose consumption at 5 mg/kg, ip bid measured after 4 weeks; type: functional; conditions: route intraperitoneal

SMILES | IC50 [1] [nM] | Ki [3] [nM] | further results
CCS(=O)(=O)NCCCCCNc1nc2c(s1)CCSc1ccccc1-2 | 0.6 | 0.8 | concentration at 4 h [2]: 14 ng/mL
CCS(=O)(=O)NCCCCCNc1nc2c(s1)CCCc1ccc(F)cc1-2 | 1.3 | 0.9 | –
CS(=O)(=O)NCCCCCNc1nc2c(s1)CCSc1ccccc1-2 | 5 | 8.8 | –
CS(=O)(=O)NCCCCCNc1nc2c(s1)CCSc1ccc(F)cc1-2 | – | 1.7 | CL (Liver microsomes [7]): 6.8 L/min; CL (Liver microsomes [8]): 89 mL/min; concentration at 4 h [2]: 61 ng/mL; concentration at 4 h [9]: 140 ng/g
CS(=O)(=O)NC[C@H]1CC[C@H](Nc2nc3c(s2)CCCc2ccc(F)cc2-3)CC1 | – | 1.1 | –
COc1ccccc1CNCCCCCCNCCSSCCNCCCCCCNCc1ccccc1OC [BENEXTRAMINE] | – | – | Ki [10]: 1800 nM; Ki [11]: 5000 nM
CN(C)CCC[C@@]1(c2ccc(F)cc2)OCc2cc(C#N)ccc21 [ESCITALOPRAM] | – | – | Activity (Rattus norvegicus): >10%
CC(C)S(=O)(=O)NCCOCCNc1nc2c(s1)CCCc1ccc(F)cc1-2 | – | 2.4 | –
CS(=O)(=O)N[C@H]1CC[C@H](Nc2nc3c(s2)CCCc2ccc(F)cc2-3)CC1 | 8.8 | 27 | –
COc1ccc2c(c1)OCCc1sc(NC[C@H]3CC[C@H](NS(C)(=O)=O)CC3)nc1-2 | – | 6.7 | –
O=S(=O)(CC(F)(F)F)NCCCCNc1nc2c(s1)CCCc1ccc(F)cc1-2 | 1.9 | 3.4 | –
CC(C)S(=O)(=O)NCCCCCNc1nc2c(s1)CCCc1ccc(F)cc1-2 | 98.7 | 46 | –
CS(=O)(=O)NCCCCCNc1nc2c(s1)CCCc1ccc(F)cc1-2 | 0.9 | – | –
O=S(=O)(CC(F)(F)F)NCCCCCNc1nc2c(s1)CCCc1ccc(F)cc1-2 | 9.9 | 7.5 | –

Further lines, with some results ahead:

IC50 [1] [nM] | Ki [3] [nM] | SMILES | further results
3.8 | 1.9 | O=S(=O)(NC[C@H]1CC[C@H](Nc2nc3c(s2)CCSc2ccccc2-3)CC1)c1cccs1 | IC50 [4]: > 1000 nM; IC50 [5]: > 1000 nM; IC50 [6]: > 1000 nM; CL (Liver microsomes [7]): 6.9 L/min; CL (Liver microsomes [8]): 120 mL/min; concentration at 4 h [2]: 8 ng/mL; concentration at 4 h [9]: 10 ng/g
3.9 | 16.1 | CS(=O)(=O)NC[C@H]1CC[C@H](Nc2nc3c(s2)CCOc2ccccc2-3)CC1 | –
– | 1.1 | COc1cccc2c1OCCc1sc(N[C@H]3CC[C@H](CNS(C)(=O)=O)CC3)nc1-2 | –
30.8 | 2.8 | CCS(=O)(=O)NC[C@H]1CC[C@H](Nc2nc3c(s2)CCSc2ccccc2-3)CC1 | IC50 [4]: > 1000 nM; IC50 [5]: > 1000 nM; IC50 [6]: > 1000 nM
10.4 | 21.5 | Cn1cnc(S(=O)(=O)NC[C@H]2CC[C@H](Nc3nc4c(s3)CCSc3ccccc3-4)CC2)c1 | –
43.6 | 13.9 | O=S(=O)(NC[C@H]1CC[C@H](Nc2nc3c(s2)CCSc2ccccc2-3)CC1)c1cccc2ccccc12 | –
34.6 | 4.9 | COc1ccc(C)cc1S(=O)(=O)NC[C@H]1CC[C@H](Nc2nc3c(s2)CCSc2ccccc2-3)CC1 | IC50 [4]: > 1000 nM; IC50 [5]: > 1000 nM; IC50 [6]: > 1000 nM
